bIAP inh – bovine intestinal alkaline phosphatase inhibitors, primary screen, selectivity assay for TNAP inhibitor project, biochemical, bovine IAP, CDP-star luminescence; alkaline phosphatase, intestinal [Bos taurus]; purified bovine IAP, 30 min; inhibition, % at 20 µM; 190,000 tested, under 10 active;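 active means over 50% inhibition of intestinal alkaline phosphatase at 20 µM in the single-dose screen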
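Assay system – bovine IAP enzyme · Quantity – bovine IAP at 1/65,000,000 final dilution · Detection – CDP-star luminescence signal · Times – 30 min reaction at room temperature · Also added – CDP-star substrate at 30 µM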
hIAP inh – human IAP inhibitors, primary screen, biochemical, luminescence, uHTS; Intestinal-type alkaline phosphatase (Homo sapiens), P09923; purified IAP, CDP-Star luminescence, 30 min; inhibition, % at 10 µM; 330,000 compounds, 0.12% hits; AID 2544, 2010;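 active means inhibition reaching a set limit with compound at 10 µM in the primary screen, cut at about 35% in these data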;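 further: plate controls were DMSO wells with enzyme for no effect and no-enzyme buffer wells for full effect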
Target sequence (P09923 whole entry, looked up): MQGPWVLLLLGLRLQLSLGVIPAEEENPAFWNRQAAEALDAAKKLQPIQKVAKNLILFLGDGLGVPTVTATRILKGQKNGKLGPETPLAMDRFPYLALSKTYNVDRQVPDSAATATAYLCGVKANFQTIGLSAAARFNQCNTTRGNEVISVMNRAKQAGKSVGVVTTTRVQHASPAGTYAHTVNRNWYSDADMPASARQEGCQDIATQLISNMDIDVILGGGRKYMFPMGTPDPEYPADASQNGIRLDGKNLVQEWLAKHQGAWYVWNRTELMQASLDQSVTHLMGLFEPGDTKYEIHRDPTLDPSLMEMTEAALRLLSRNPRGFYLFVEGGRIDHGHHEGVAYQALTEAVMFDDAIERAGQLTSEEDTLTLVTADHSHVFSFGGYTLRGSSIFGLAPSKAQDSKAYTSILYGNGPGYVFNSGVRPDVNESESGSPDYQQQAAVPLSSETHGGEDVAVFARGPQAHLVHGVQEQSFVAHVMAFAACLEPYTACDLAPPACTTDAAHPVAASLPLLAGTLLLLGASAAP
mIAP inh – inhibitors of mouse IAP, primary screen, biochemical, luminescence, uHTS; intestinal alkaline phosphatase [Mus musculus]; purified mouse IAP, CDP-Star luminescence, 30 min; inhibition, % at 10 µM; 330,000 compounds, 0.2% hits; AID 2806, 2010;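 active means inhibition of at least 40% at 10 µM in the primary screen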;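 further: plate controls were DMSO with enzyme for no effect and no enzyme wells for full effect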
hIAP activ – human IAP activators, primary screen, biochemical, luminescence, uHTS. Intestinal-type alkaline phosphatase (Homo sapiens), P09923. purified human IAP, CDP-Star luminescence, 30 min; stronger effect = higher value; 1 = vehicle-only enzyme, 0 = enzyme-free background. activation factor at 10 µM. 330,000 compounds, 0.16% hits. AID 2524, 2010;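 active means activation factor of the enzyme at least 2-fold when tested at 20 µM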
mIAP activ – activators of mouse IAP, primary screen, biochemical, luminescence, uHTS | intestinal alkaline phosphatase [Mus musculus] | muIAP, CDP-Star luminescence, 30 min; stronger effect = higher value; 1 = vehicle-only enzyme signal, 0 = enzyme-free wells | activation factor at 10 µM | 330,000 compounds, 0.24% hits;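 active means activation factor of at least 2 at 20 µM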
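System: Mouse IAP enzyme | Also added: CDP-Star substrate | Dosing: Compounds dispensed in DMSO | Schedule: 30 min enzyme-substrate-compound incubation at room temperature | Technique: Chemiluminescence readout | Control set: DMSO-only wells and no-enzyme negative control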
bIAP activator – bovine intestinal alkaline phosphatase activators, primary screen, biochemical, bovine IAP, CDP-star luminescence; purified bovine IAP, 30 min; stronger effect = higher value; fold of DMSO-control signal, blank-subtracted; 200,000 compounds, 0.17% hits; activation factor at 20 µM;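 active means activation factor of 2 or more at 20 µM, a signal rise over negative controls twice the positive control's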
mIAP inh conf – inhibitors of mouse IAP, confirmation, biochemical, luminescence, single concentration | shares compounds with mIAP inh | purified mouse IAP, CDP-Star luminescence, 30 min | inhibition, % at 10 µM | 11,000 compounds, 4.7% hits | AID 434971, 2010;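 active means inhibition of at least 40% at 10 µM in either of the two replicates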;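 further: plate controls were DMSO wells with enzyme for no effect and buffer wells lacking enzyme for full effect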
Numbers without * were called inactive; i = inactive; · = no result given. In the library only some 0.72% were active in any assay of this set; here they are far more common.

SMILES | bIAP inh | hIAP inh | mIAP inh | hIAP activ | mIAP activ | bIAP activator | mIAP inh conf
CCN(CC)c1ccc2cc(-c3nc4ccccc4[nH]3)c(=O)oc2c1 | -68 | 15 | -40 | 0.85 | 1.4 | 1.7 | ·
COc1ccc(NC(=O)Nc2ccc3c(c2)C(=O)N([C@H](C)CO)C[C@H](C)[C@@H](CN(C)S(=O)(=O)c2cccs2)O3)cc1 | · | -4 | -175 | 1 | 2.7* | · | -110
Cc1ccc(NC(=O)c2cc(-c3cc(Cl)ccc3O)n[nH]2)cc1C | · | -94 | -3 | 1.9 | 1 | · | ·
C=CCOC(=O)C1=C(C)NC(=O)NC1c1cc(Cl)cc(Cl)c1OC (stereo unspecified) | · | -22 | -1 | 1.2 | 1 | · | ·
O=C(Cc1ccc2c(c1)OCO2)NN=Cc1ccc([N+](=O)[O-])o1 | · | -15 | 54* | 1.2 | 0.46 | · | 69*
COc1ccc(-c2csc(NC(=S)NC(=O)c3ccccc3)n2)cc1Br | · | -18 | 10 | 1.2 | 0.9 | · | ·
Cc1ccc(NC(=S)NC(=O)/C=C/c2ccco2)c(O)c1 | -3 | -1 | 47* | 1 | 0.53 | 1 | 54*
CN(c1cccc(NC(=O)Nc2cccc(Cl)c2)c1)S(C)(=O)=O | 7 | -13 | -273 | 1.1 | 3.7* | 0.9 | -147
O=c1c2ccccc2nc(N/N=C/c2ccc(O)cc2)n1O | -15 | -4 | 14 | 1 | 0.86 | 1.2 | ·
CCc1cc(Cn2nc(-c3ccccc3)cc2C(=O)NCc2ccccc2OC)on1 | · | 2 | -159 | 0.97 | 2.6* | · | -99
COc1cccc(CC(NC(C)=O)C(=O)NC2CCN(C(=O)NCc3ccccc3)CC2)c1 (stereo unspecified) | · | -12 | -8 | 1.1 | 1.1 | · | ·
O=C1/C(=C\c2ccco2)SC(=S)N1c1ccccc1 | -1 | -5 | 64* | 1.1 | 0.36 | 1 | 57*
CC(=O)Nc1ccc(S(=O)(=O)NCC(=O)NNC(=O)COc2ccccc2Cl)cc1 | · | -50 | 23 | 1.5 | 0.77 | · | ·
COc1ccc(CNC(=O)Nc2cccc(C(F)(F)F)c2)cc1OC | -3 | -18 | -116 | 1.2 | 2.2* | 1 | -121
COc1ccc(S(=O)(=O)N2CCCC2c2cccs2)cc1 (stereo unspecified) | · | 19 | 5 | 0.81 | 0.95 | · | ·
Cc1ccc(CNC(=O)c2ccc(N3CCC4(CC3)CC(c3ccccc3)=NO4)c(NC(=O)c3ccc(Br)cc3)c2)cc1 | · | -6 | -20 | 1.1 | 1.2 | · | ·
CCCCCC(=O)N/N=C/c1ccc([N+](=O)[O-])o1 | 8 | -20 | 23 | 1.2 | 0.77 | 0.9 | ·
O=C(N/N=C/c1ccccc1Br)c1cccc(S(=O)(=O)N2CCOCC2)c1 | · | -9 | -11 | 1.1 | 1.1 | · | ·
Cc1c(Cl)cccc1NC(=S)NCCC(c1ccccc1)c1ccccc1 | 16 | 3 | -312 | 0.97 | 4.1* | 0.8 | -375
COc1cc2c(cc1OC)C(COc1ccc([N+](=O)[O-])cc1)N(C(C)=O)CC2 (stereo unspecified) | · | 4 | 4 | 0.96 | 0.95 | · | ·
COc1ccc2[nH]c3c(c2c1)CCN1C(=O)C(CC(=O)NC/C=C(\C)CCC=C(C)C)C[C@H](C(=O)N(C(C)C)C(C)C)[C@@]31C (stereo partly specified) | · | · | -116 | · | 2.2* | · | -100
CCOc1cc(/C=N/Nc2nc(-c3cccs3)c(NC(C)=O)s2)ccc1O | · | 14 | 41* | 0.86 | 0.59 | · | 44*
CN(Cc1ccc(Br)cc1)CC(O)COc1cccc(Br)c1 (stereo unspecified) | · | 16 | 9 | 0.84 | 0.91 | · | ·
COCCCNC(=O)c1ccc(S(=O)(=O)c2ccc(C)cc2)c(NC(C)=O)c1 | · | -6 | -1 | 1.1 | 1 | · | ·
O=C(NCc1ccccn1)C1C2C=CC(C2)C1C(=O)Nc1ccc(F)cc1 (stereo unspecified) | 4 | 1 | 0 | 0.99 | 1 | 1 | ·
SMILES | bIAP inh | hIAP inh | mIAP inh | hIAP activ | mIAP activ | bIAP activator | mIAP inh conf
COc1ccccc1[C@H]1C(c2ccccc2)=NN(c2ccccc2)[C@@H]1CO | · | · | -116 | · | 2.2* | · | -99
O=C1/C(=C/C=C/c2ccco2)SC(=S)N1NS(=O)(=O)c1ccccc1 | · | -22 | 84* | 1.2 | 0.16 | · | 91*
COc1ccc(C[C@H]2CN3C(=NC[C@@H]3C(C)C)N2CCNC(=O)CCC2CCCCC2)cc1 | -15 | 14 | -2 | 0.85 | 1 | 1.1 | ·
O=C(N/N=C/c1cc(Cl)cc([N+](=O)[O-])c1O)c1ccccc1NS(=O)(=O)c1cccs1 | · | -22 | 41* | 1.2 | 0.59 | · | 44*
CCCSC1=N/C(=C\C=C\c2ccco2)C(=O)S1 | 31 | 6 | 45* | 0.94 | 0.55 | 0.7 | 61*
CCc1nnc(NC(=O)c2cc(-c3ccccn3)nc3ccc(Br)cc23)s1 | · | -25 | 7 | 1.2 | 0.93 | · | ·
Cc1cc2nc(C)n(CCCNC(=O)Nc3cccc4ccccc34)c2cc1C | -167 | -14 | -156 | 1.1 | 2.6* | 2.7* | -118
CC(C)(C)c1ccc(NC(=O)NC2CCCc3ccccc32)cc1 (stereo unspecified) | · | -42 | i | 1.4 | 6.2* | · | -253
COCCNC(=O)CN(C(=O)c1ccc(N2CCCC2)nc1)c1ccc(Cl)cc1 | · | -16 | -6 | 1.2 | 1.1 | · | ·
CC(C)(C)N(NC(=O)Nc1ccc(Cl)c(Cl)c1)C(=O)c1ccccc1 | -2 | -83 | i | 1.8 | 6.8* | 1 | -295
COc1cccc(OCC(O)CNC(=O)c2oc3ccc(C)cc3c2C)c1 (stereo unspecified) | · | -22 | -2 | 1.2 | 1 | · | ·
Cc1cc(O)c(-c2cc(C(=O)NCc3ccc4c(c3)OCO4)[nH]n2)cc1C | -56 | 14 | -29 | 0.86 | 1.3 | 1.6 | ·
CCCCCOc1ccc(C(=O)CCC(=O)NNC(=O)c2ccncc2)cc1 | · | -82 | -178 | 1.8 | 2.8* | · | -252
O=C(N/N=C/c1cc(Cl)cc([N+](=O)[O-])c1O)c1ccc2c(c1)OCO2 | · | 20 | 60* | 0.8 | 0.4 | · | 68*
Cc1cc(C)cc(NC(=O)Nc2ccc(-n3ccc(C(F)(F)F)n3)cc2)c1 | · | -16 | -288 | 1.2 | 3.9* | · | -136
O=c1c(O)cccc2cc(O)c(O)c(O)c12 | · | -14 | 61* | 1.1 | 0.39 | · | 74*
O=C(O)c1ccc2nc(-c3ccco3)c(-c3ccco3)nc2c1 | -25 | -11 | 48* | 1.1 | 0.52 | 1.3 | 66*

Assay outcomes from PubChem.
